Experimental data: article PMC11344153 (Scientific Reports, 2024)

What was measured:
[1] = system: N-terminal peptide of GPIHBP1; test: SPR binding to immobilized N-terminal peptide of GPIHBP1; set-up: species or system human; details: even at concentrations of 1 μM, 25 °C, 20 mM HEPES pH 7.4, 0.15 M NaCl
Procedure, shortened: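 Biacore SPR with 578 RU of biotinylated N-terminal GPIHBP1 peptide captured on the sensor (148.5 fmol/mm2). Analytes were tenfold-diluted pooled nonfasting human plasma, tenfold-diluted lipoprotein-deficient plasma (± 20, 40 or 80 nM purified bovine LPL) or isolated heparin-binding proteins (antithrombin III, protamine, FGF-2). Flow was 20 µl/min at 25 °C in 20 mM HEPES pH 7.4, 0.15 M NaCl.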

LPL = molecular target: T1, LPL (Bos taurus, UniProt P11151); type: binding, bovine; details: fluorescence anisotropy, 10 IU/ml heparin in phosphate buffer
T1 sequence (P11151 29-478): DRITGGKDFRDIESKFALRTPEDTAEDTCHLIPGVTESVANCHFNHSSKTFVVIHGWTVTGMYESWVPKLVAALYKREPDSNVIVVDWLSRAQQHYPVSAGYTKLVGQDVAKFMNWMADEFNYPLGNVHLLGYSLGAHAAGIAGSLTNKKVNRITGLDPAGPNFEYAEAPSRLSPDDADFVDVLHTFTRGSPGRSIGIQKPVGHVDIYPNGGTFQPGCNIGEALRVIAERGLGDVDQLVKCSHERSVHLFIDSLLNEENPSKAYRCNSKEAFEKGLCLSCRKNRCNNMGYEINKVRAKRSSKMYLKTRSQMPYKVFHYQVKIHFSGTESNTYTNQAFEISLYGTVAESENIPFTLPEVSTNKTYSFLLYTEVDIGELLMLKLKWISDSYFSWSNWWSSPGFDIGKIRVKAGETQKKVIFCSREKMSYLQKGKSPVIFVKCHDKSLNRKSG
Procedure, shortened: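 N-terminal GPIHBP1 peptide labeled at cysteine with DyLight 488 maleimide, 100 nM, mixed with increasing LPL concentrations in 20 mM phosphate, pH 7.4, 0.15 M NaCl plus 10 IU/ml heparin. Excitation 493 nm, emission 518 nm, with emission polarizer parallel and perpendicular to vertical excitation. Anisotropy change versus LPL concentration fitted to a 1:1 binding model for KD.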

Row | binding to the immobilized N-terminal domain of GPIHBP1 [1] | effect on the interaction between LPL and the N-terminal domain of GPIHBP1 (LPL) | Substance
1 | no binding | – | FGF-2: heparin binding protein, ICN Biomedicals
2 | no binding | – | antithrombin III
3 | – | completely blocked the interaction | heparin
4 | no binding | – | protamine
